The source made the active and inactive calls. No cut-off for these calls is given here.
Assays:
[1] = target: T1, ATP-dependent translocase ABCB1 (Homo sapiens, UniProt P08183); assay: Reversal of P-gp-mediated drug resistance in human KBV cells assessed as potentiation of paclitaxel-induced cytotoxicity by measuring fold reduction in paclitaxel IC50 at 5 uM after 72 hrs by MTT assay relative to paclitaxel alone; format: cell-based
Procedure, shortened: (§1)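 KBV cells cultured in RPMI-1640 with 10% heat-inactivated fetal calf serum at 37°C, 5% CO2, and used in log phase. Seeded in 96-well plates. Exposed to paclitaxel with or without modulator (5 or 10 µM) for 24, 48 or 72 h. MTT added, formazan dissolved in DMSO, OD read at 570 nm. Survival rate used to derive paclitaxel IC50. RF taken as the fold reduction of IC50 relative to paclitaxel alone.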

[2] = target: T1, ATP-dependent translocase ABCB1; assay: Reversal of P-gp-mediated drug resistance in human KBV cells assessed as potentiation of paclitaxel-induced cytotoxicity by measuring fold reduction in paclitaxel IC50 at 10 uM after 72 hrs by MTT assay relative to paclitaxel alone; format: cell-based; procedure, shortened: as §1
[3] = Solubility of the compound in water; format: physicochemical; details: buffer
[4] = target: T1, ATP-dependent translocase ABCB1; assay: Reversal of P-gp-mediated drug resistance in human KBV cells assessed as potentiation of paclitaxel-induced cytotoxicity by measuring fold reduction in paclitaxel IC50 at 5 uM after 24 hrs by MTT assay; format: cell-based; procedure, shortened: as §1
[5] = n-octanol/aqueous buffer solution partition coefficient, log P of the compound at pH 6.8 after 4 hrs by HPLC method; format: physicochemical
Procedure, shortened: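 Shake-flask partition between n-octanol and pH 6.8 buffer at a 1:1 ratio, room temperature, shaken 4 h. Compound concentration in each phase measured by HPLC.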

[6] = target: T1, ATP-dependent translocase ABCB1; assay: Reversal of P-gp-mediated drug resistance in human KBV cells assessed as potentiation of paclitaxel-induced cytotoxicity by measuring fold reduction in paclitaxel IC50 at 10 uM after 48 hrs by MTT assay; format: cell-based; procedure, shortened: as §1
[7] = Cytotoxicity against human KBV cells assessed as cell survival at 5 uM after 72 hrs by MTT assay relative to control; format: cell-based; details: read-out: Survival
Procedure, shortened: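 KBV cells (RPMI-1640 with 10% heat-inactivated FCS, 37 °C, 5% CO2, log-phase) were seeded in 96-well plates and exposed to compound alone at 5 µM for 72 h. MTT was added and incubated, then DMSO was added. OD was read at 570 nm and survival rate was calculated.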

[8] = target: T1, ATP-dependent translocase ABCB1; assay: Reversal of P-gp-mediated drug resistance in human KBV cells assessed as potentiation of paclitaxel-induced cytotoxicity by measuring fold reduction in paclitaxel IC50 at 10 uM after 24 hrs by MTT assay; format: cell-based; procedure, shortened: as §1
[9] = target: T1, ATP-dependent translocase ABCB1; assay: Reversal of P-gp-mediated drug resistance in human KBV cells assessed as potentiation of paclitaxel-induced cell cycle arrest by measuring accumulation at sub-G1 phase at 10 uM after 24 hrs by propidium iodide staining based flow cytometry
Procedure, shortened: (§2)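 KBV cells plated in 6-well plates overnight, then treated for 24 h at 10 µM alongside paclitaxel. Cells fixed in 70% ethanol overnight at -20 °C, washed in PBS, and stained 30 min with PI/RNase A. Flow cytometry gave the cell-cycle distribution, with sub-G1 taken as apoptotic cells. Mean ± SD, n = 3.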

[10] = system: Homo sapiens; assay: Potentiation of paclitaxel-induced antitumor activity against human KBV cells xenografted in Balb/c nude mouse assessed as tumor growth inhibition at 50 mg/kg, po via gavage cotreated with 30 mg/kg, ip paclitaxel; format: functional, organism-based
Procedure, shortened: (§3)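 Male BALB/c nude mice, 6−8 weeks old, given 5 × 10^6 KBV cells subcutaneously in the dorsal region. Randomized once tumors reached about 100-200 mm3, five per group: control, paclitaxel 30 mg/kg, test agent 50 mg/kg, or the combination. Paclitaxel given i.p. twice a week; test agent by gavage. Tumor growth measured every three days; tumors excised and weighed at the end.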

[11] = target: T1, ATP-dependent translocase ABCB1; assay: Reversal of P-gp-mediated drug resistance in human KBV cells assessed as potentiation of paclitaxel-induced cytotoxicity by measuring fold reduction in paclitaxel IC50 at 5 uM after 48 hrs by MTT assay; format: cell-based; procedure, shortened: as §1
[12] = Toxicity in Balb/c nude mouse xenografted with human KBV cells at 50 mg/kg, po via gavage cotreated with 30 mg/kg, ip paclitaxel; format: organism-based; details: in vivo
[13] = Cytotoxicity against human KBV cells xenografted in Balb/c nude mouse assessed as tumor growth inhibition at 50 mg/kg, po via gavage; format: organism-based; details: in vivo; procedure, shortened: as §3
[14] = target: T1, ATP-dependent translocase ABCB1; assay: Reversal of P-gp-mediated drug resistance in human KBV cells assessed as potentiation of paclitaxel-induced cytotoxicity by measuring reduction in paclitaxel IC50 by MTT assay; format: cell-based
[15] = target: T1, ATP-dependent translocase ABCB1; assay: Inhibition of P-gp-mediated Rhodamine-123 efflux in human KBV cells assessed as Rhodamine-123 accumulation preincubated for 2 hrs followed by Rhodamine-123 addition measured after 30 mins by flow cytometry; format: cell-based; details: 0.5 h
[16] = target: T1, ATP-dependent translocase ABCB1; assay: Reversal of P-gp-mediated drug resistance in human KBV cells assessed as potentiation of paclitaxel-induced cell cycle arrest by measuring accumulation at G2/M phase at 10 uM after 24 hrs by propidium iodide staining based flow cytometry; procedure, shortened: as §2
[17] = target: T1, ATP-dependent translocase ABCB1; assay: Reversal of P-gp-mediated drug resistance in human KBV cells assessed as potentiation of paclitaxel-induced cytotoxicity by measuring cell survival at 5 uM after 72 hrs by MTT assay (reference value: 98 +/- 19%); format: cell-based
[18] = Potentiation of paclitaxel-induced antitumor activity against human KBV cells xenografted in nude mouse assessed as tumor weight at […] cotreated with 30 mg/kg paclitaxel relative to control; format: functional

T1 sequence (P08183 whole entry): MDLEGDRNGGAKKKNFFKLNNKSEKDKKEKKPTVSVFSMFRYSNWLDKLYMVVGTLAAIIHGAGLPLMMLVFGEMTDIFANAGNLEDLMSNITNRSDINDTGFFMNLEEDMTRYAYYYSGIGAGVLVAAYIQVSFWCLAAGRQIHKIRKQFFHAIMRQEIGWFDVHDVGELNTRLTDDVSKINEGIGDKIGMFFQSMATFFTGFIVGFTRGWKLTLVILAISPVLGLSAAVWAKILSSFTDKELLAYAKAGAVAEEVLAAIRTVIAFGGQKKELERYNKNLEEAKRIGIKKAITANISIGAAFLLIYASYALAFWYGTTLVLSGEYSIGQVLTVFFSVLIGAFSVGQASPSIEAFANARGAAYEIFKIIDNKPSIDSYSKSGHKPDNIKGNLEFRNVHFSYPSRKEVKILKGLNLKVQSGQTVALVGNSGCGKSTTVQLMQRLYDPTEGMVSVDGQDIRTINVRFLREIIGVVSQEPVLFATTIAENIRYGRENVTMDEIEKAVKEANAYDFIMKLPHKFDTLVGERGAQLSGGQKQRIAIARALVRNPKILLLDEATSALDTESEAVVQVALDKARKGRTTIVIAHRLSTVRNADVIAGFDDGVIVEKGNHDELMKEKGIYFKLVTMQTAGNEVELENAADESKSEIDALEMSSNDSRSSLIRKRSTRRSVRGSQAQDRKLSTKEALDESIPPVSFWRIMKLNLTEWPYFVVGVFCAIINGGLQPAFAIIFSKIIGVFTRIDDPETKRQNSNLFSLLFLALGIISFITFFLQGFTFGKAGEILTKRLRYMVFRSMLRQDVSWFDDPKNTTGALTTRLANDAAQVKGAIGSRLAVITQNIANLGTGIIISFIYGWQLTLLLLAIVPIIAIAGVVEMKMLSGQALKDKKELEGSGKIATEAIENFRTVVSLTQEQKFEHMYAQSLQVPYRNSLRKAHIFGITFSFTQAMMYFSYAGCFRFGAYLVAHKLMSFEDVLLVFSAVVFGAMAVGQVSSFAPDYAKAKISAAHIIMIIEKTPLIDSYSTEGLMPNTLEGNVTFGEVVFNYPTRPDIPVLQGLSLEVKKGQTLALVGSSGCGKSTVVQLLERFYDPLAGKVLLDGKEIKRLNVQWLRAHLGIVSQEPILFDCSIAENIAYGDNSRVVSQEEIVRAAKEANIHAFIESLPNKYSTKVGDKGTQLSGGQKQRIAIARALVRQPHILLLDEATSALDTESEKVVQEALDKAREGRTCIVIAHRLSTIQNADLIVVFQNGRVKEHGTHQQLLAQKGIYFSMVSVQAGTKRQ

| SMILES | fold change (FC) [1] | fold change (FC) [2] | logD at 4 h [5] | viability at 72 h, 5 µM [7] [%] | Survival [17] [%] | further results |
| --- | --- | --- | --- | --- | --- | --- |
| COc1cc2c(cc1OC)CN(CCc1ccc(NC(=O)c3cc(OC)c(OC)cc3NC(=O)c3cnc4ccccc4c3)cc1)CC2 | 75.95 | 89.41 | – | – | – | – |
| CN(C)CCCOC(=O)[C@]12CCC(C)(C)C[C@H]1C1=CC[C@@H]3[C@@]4(C)Cc5nccnc5[C@@](C)(CO)[C@@H]4CC[C@@]3(C)[C@]1(C)CC2 | 32.5 | 250.77 | -1.25 | 97 | 10 | solubility [3]: Soluble; fold change (FC) [4]: 77.1; fold change (FC) [6]: 81.11; fold change (FC) [8]: 109.79; Activity [9]: Active; TGI [10]: Active; fold change (FC) [11]: 65.92; Activity [12]: Non-Toxic; TGI [13]: Non-Toxic; Activity [14]: Dose-dependent effect and Tde; inhibition (INH) [15]: Dose-dependent effect; Activity [16]: Active |
| CC1(C)CC[C@]2(C(=O)OCc3ccccc3)CC[C@]3(C)C(=CC[C@@H]4[C@@]5(C)Cc6nccnc6[C@@](C)(CO)[C@@H]5CC[C@]43C)[C@@H]2C1 | – | – | -0.54 | – | 18 | Activity [18]: 42% |
| Cl.Cl.Cl.O[C@@H](COc1cccc2ncccc12)CN1CCN([C@@H]2c3ccccc3[C@@H]3[C@H](c4ccccc42)C3(F)F)CC1 [ZOSUQUIDAR TRIHYDROCHLORIDE] | 32.5 | 114.11 | – | – | – | – |
| CC1(C)CC[C@]2(C(=O)N[C@@H](CC(=O)O)C(=O)O)CC[C@]3(C)C(=CC[C@@H]4[C@@]5(C)Cc6nccnc6[C@@](C)(CO)[C@@H]5CC[C@]43C)[C@@H]2C1 | – | – | -0.39 | 90 | 81 | – |
| CC1(C)CC[C@]2(C(=O)NCC(=O)O)CC[C@]3(C)C(=CC[C@@H]4[C@@]5(C)Cc6nccnc6[C@@](C)(CO)[C@@H]5CC[C@]43C)[C@@H]2C1 | – | – | -0.43 | 96 | 101 | – |
| CC1(C)CC[C@]2(C(=O)N[C@@H](Cc3ccc(O)cc3)C(=O)O)CC[C@]3(C)C(=CC[C@@H]4[C@@]5(C)Cc6nccnc6[C@@](C)(CO)[C@@H]5CC[C@]43C)[C@@H]2C1 | – | – | -0.03 | 76 | 68 | – |
| CSCC[C@H](NC(=O)[C@]12CCC(C)(C)C[C@H]1C1=CC[C@@H]3[C@@]4(C)Cc5nccnc5[C@@](C)(CO)[C@@H]4CC[C@@]3(C)[C@]1(C)CC2)C(=O)O | – | – | -0.2 | 94 | 94 | – |

Reference: ChEMBL document CHEMBL4325867, “Synthesis and biological evaluation of novel H6 analogues as drug resistance reversal agents” (Eur J Med Chem, 2019)
